Screening results as filed in PubChem.
D1 allo mod – allosterically modulates the human D1 dopamine receptor; P21728; HEK293 D1, CRE-luciferase, dopamine EC30 potentiation; actives deviate in either direction; B-score at 10 µM; 5.9% of 58,000 active;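 active means luminescence count or its row- and column-corrected plate score outside the 99.7% band of the plate's sample wells, on either side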
S1P1 ag-PAM – S1P1 (human) agonism or agonism potentiation; activation, % at 9.5 µM; S1P1 CRE-bla cells, forskolin, beta-lactamase FRET, potentiator mode; S1P1 agonist co-added at EC20, 2 nM; 100% = saturating reference agonist, 0% = basal; P21453; 0.57% of 56,000 active;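 active means activation above a cutoff set at the mean activation of all tested compounds plus 3 SD, cut at about 54% in these data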;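 further: forskolin at 4 µM as EC80 and the EC20 agonist is SEW2871; 100% = SEW2871 at its EC100 plus forskolin at EC80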
TNAP act mid DEA – activators of human TNAP at intermediate phosphate acceptor | purified TNAP, CDP-star luminescence, 100 mM DEA, 30 min; active compounds read high; scale: 0 levamisole-inhibited, 1 vehicle-only enzyme | activation factor at 20 µM | 64,000 tested, under 10 active;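 active means activation factor of at least 2 at 20 µM, relative to controls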
S1P3 agonist – activates the human S1P3 receptor; 0.1% of 60,000 active; Q99500; S1P3 NFAT-BLA reporter cells, agonism, FRET ratio; relative to 1 µM S1P, basal subtracted; activation, % at 4.5 µM;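 active means activation above the screen-wide mean plus 3 SD, cut at about 4.5% in these data, passing the limit was not always enough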
Target sequence (Q99500 whole entry, looked up): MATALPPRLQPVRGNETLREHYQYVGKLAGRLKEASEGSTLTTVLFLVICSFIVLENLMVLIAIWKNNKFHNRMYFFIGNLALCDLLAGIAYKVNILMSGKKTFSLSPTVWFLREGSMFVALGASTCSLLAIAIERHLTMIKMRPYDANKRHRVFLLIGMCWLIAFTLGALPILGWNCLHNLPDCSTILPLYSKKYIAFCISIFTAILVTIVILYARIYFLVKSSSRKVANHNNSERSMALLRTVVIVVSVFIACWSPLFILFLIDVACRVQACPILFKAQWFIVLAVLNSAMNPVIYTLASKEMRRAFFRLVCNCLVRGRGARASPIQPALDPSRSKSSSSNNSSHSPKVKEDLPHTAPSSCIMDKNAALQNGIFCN
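material = human S1P3 NFAT-BLA reporter CHO cells | schedule = 4 h compound at 37 °C, 2 h substrate at RT | measured by = fluorescent BLA substrate, ex 405 nm, em 460/535 nm ratio | controls = 1 µM S1P reference | replication = primary once, confirmation triplicate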
M1 antagonist – M1 muscarinic receptor (rat) antagonism; CHO-M1 cells, Fluo-4 calcium, ACh EC80 antagonist mode; active compounds read low; B-score at 10 µM; 3.4% of 64,000 active; P08482;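 active means calcium fluorescence response, raw or row-and-column corrected B-score, differing from the plate sample mean either way at a set confidence level, mostly lower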
M1 ag – agonists of M1 muscarinic receptor; CHO-M1 cells, Fluo-4 calcium fluorescence, agonist mode; active compounds read high; B-score at 10 µM; 3% of 64,000 active; AID 626;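 active means fluorescence rise, raw or as B-score row- and column-corrected plate score, outside the 99.7% band of its plate's samples, either direction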
M1 antag confirm – confirmation of rat M1 muscarinic receptor antagonists | shares compounds with M1 antagonist | CHO-M1 cells, Fluo-4 calcium, ACh EC80 antagonism; active compounds read low | calcium response (max-min fluorescence) at 10 µM | 43% of 1,700 active | AID 677;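 active means calcium response below the same-plate mean of wells given acetylcholine alone at its 80%-effect dose, minus 3 SD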;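 further: raw fluorescence intensity difference in arbitrary instrument units and not normalized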
mGluR4 antag – selectivity test for M1 antagonists: human mGluR4 receptor; shares compounds with M1 antagonist; CHO-mGluR4 calcium flux, Fluo-4 fluorescence, glutamate EC80; active compounds read low; fluorescence response (max-min) at 10 µM; 0.9% of 1,700 active;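 active means fluorescence response below the plate's average for near-maximal glutamate wells, less 3 SD of those wells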;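 further: raw unnormalized fluorescence span taken in the window right after glutamate addition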
Starred values were filed as active, the others as inactive; x = not tested or not shown. This is a sample that favours compounds with a hit; in the whole collection about 11% have one here.

SMILES	D1 allo mod	S1P1 ag-PAM	TNAP act mid DEA	S1P3 agonist	M1 antagonist	M1 ag	M1 antag confirm	mGluR4 antag
CSc1ncccc1C(=O)OCC(=O)NC1CCS(=O)(=O)C1 (stereo not given)	x	5	0.9	0	0.08	1.3	x	x
COc1cccc(OC)c1C(=O)n1nc(C)cc1C	0.02	-15	0.9	0	-0.64	0.69	x	x
CCN(CCCNC(=O)c1c(C)cc(=O)oc1C)c1cccc(C)c1	-0.86	x	0.9	x	-2.9*	-0.2	522*	266
CCOC(=O)CSc1cn2c(n1)CCC2	-0.026	5	0.9	-1	1.1	0.0062	x	x
CCCc1cc(Nc2c(C)n(C)n(-c3ccccc3)c2=O)n2c(nc3ccccc32)c1C#N	x	-17	0.9	-3	-2.4*	0.29	482	237
CCN1CCCC1CN(Cc1cc2cc(OC)ccc2[nH]c1=O)C(=O)NCc1ccccc1 (stereo not given)	-1.4	6	0.9	-1	0.064	0.018	x	x
O=C(NC(=O)c1ccccc1)NC1(C(F)(F)F)OCCO1	-0.25	x	1	0	-19*	0.22	695	181
O=C(C1=COCCO1)N1CCN(C(c2ccccc2)c2ccccc2)CC1	0.65	-38	1	0	0.081	0.98	x	x
Cn1c(CCN2CCCCC2)nc2cc(NS(=O)(=O)c3ccc(Cl)cc3)ccc21	-1.3	-3	1	0	-3.1*	-0.92	305*	243
Clc1cc(Br)ccc1OCCOCCN1CCOCC1	x	-5	0.9	-3	-0.73*	0.034	448	226
O=C(CCCc1cccs1)N1CCN(S(=O)(=O)c2ccccc2Br)CC1	-0.036	28	1	0	0.0099	-0.82	x	x
CCOC(=O)c1cnc2sc3c(n2c1=O)CCCC3	-1.1	38	0.9	-1	-0.91	0.025	x	x
CCN(CC)c1ccc(-c2nc3cnccc3n2C)cc1	-0.8	10	0.9	-1	-14*	0.14	64*	253
Cc1c(Cl)cccc1N1C(=O)C2ON(c3ccccc3)C(c3cccnc3)C2C1=O (stereo not given)	x	-16	0.8	-4	-2.1*	0.32	652	250
CCn1c(=O)cc(OCC(=O)NCc2cccnc2)c2ccccc21	-0.29	-41	1	0	1.1	-0.74	x	x
CCCCCCOC(=O)Sc1nc2ccccc2o1	-0.92	x	0.9	x	x	x	x	x
O=C(Nc1ccccc1C(=O)N1CCOCC1)c1ccncc1	-0.06	-16	1	-1	0.19	-1.1	x	x
COc1ccc(NC2=NCCC(=O)N2Cc2cccs2)cc1	0.26	9	0.9	0	0.064	-0.067	x	x
CCOC(=O)c1c(CN2CCN(C)CC2)oc2ccc(O)cc12	-0.15	-19	1	0	-1	0.076	x	x
C/C(N)=C(/C#N)C(=O)CSc1nc(C2CCCCC2)n(-c2ccccc2)n1	1.8	10	0.9	0	0.33	-0.61	x	x
N#Cc1c(NC(=O)CSC2=NCCS2)sc2c1CCCC2	0.83	-3	0.9	-1	0.0088	-0.36	x	x
Cc1ccc(C)c(OCCCN2CCCC2)c1	-3.9	5	1	-1	-3*	-1.8	511*	265
CCS(=O)(=O)N1Cc2ccccc2CC1C(=O)N1CCN(c2ccccc2)CC1 (stereo not given)	-0.75	10	x	-1	0.93	0.089	x	x
Cc1cc(C)n(C(=O)c2cc3ccccc3c(=O)o2)n1	0.86	-11	0.9	0	-5.1*	0.18	662	250
COCCOC(=O)c1c(C)n(C)c2ccc(OC(=O)C3CC3)cc12	1.4	-16	0.9	0	0.56	0.0038	x	x
SMILES	D1 allo mod	S1P1 ag-PAM	TNAP act mid DEA	S1P3 agonist	M1 antagonist	M1 ag	M1 antag confirm	mGluR4 antag
COc1ccc(Cl)c(S(=O)(=O)N2CCCC2)c1	0.92	20	0.9	0	0.47	0	x	x
CCCCOc1ccc(C(=O)OC2CC(C)N(C)CC2C)cc1 (stereo not given)	x	0	0.9	-4	-13*	-0.025	44*	241
CCOC(=O)N1CCN(C(=O)CN(c2ccc(Oc3ccccc3)cc2)S(C)(=O)=O)CC1	x	x	0.9	x	-0.18	-1.9	x	x
Cc1cccc(S(=O)(=O)NCCC(=O)OC(C)C(=O)NC(=O)NC2CCCCC2)c1 (stereo not given)	0.62	-7	0.9	-1	0.16	-0.13	x	x
COc1ccc(Cc2nnn(CC(=O)O)n2)cc1	0.52	-45	0.9	0	1.2	-2	x	x
CN1CCN(S(=O)(=O)c2ccc(NC(=O)c3cccc(S(=O)(=O)N4CCCC4)c3)cc2)CC1	0.8	-7	1	-1	-16*	-0.36	43*	210
O=c1c2c([nH]c3ccc(Br)cc13)CCCC2	-1.8	22	1	-1	0.037	-0.92	x	x
C=CCNc1nc(N2CCCC2)nc2ccccc12	-4.5*	-15	0.9	-1	-3.4*	-0.83	581	265
CCN(Cc1ccccc1)C(=O)CSc1nc(C)cc(C)c1C#N	-0.75	-15	0.9	0	-2.4*	-0.21	551	238
COc1cccc(NC(=O)c2nnn(Cc3ccc(Br)cc3F)c2N)c1	0.63	-4	0.8	-1	0.22	-0.64	x	x
CN(C(=O)CSc1nc(-c2ccc(F)cc2)cs1)C1CCS(=O)(=O)C1 (stereo not given)	1.2	16	1	-1	-3.1*	-0.17	407	210
Cn1c(CCN2CCOCC2)nc2cc(NC(=O)COc3ccccc3)ccc21	-0.75	6	0.9	0	-3.7*	-0.2	581	174
O=S1(=O)CC(O)C(Nc2ccccc2Cl)C1 (stereo not given)	0.61	-30	0.9	-1	-0.83	0.24	x	x
Cc1cc(C)c2c(CN3CCN(Cc4ccc5c(c4)OCO5)CC3)cc(=O)oc2c1C	-0.29	-14	0.9	-1	-6.2*	0.075	376*	256
COc1ccccc1N1CCN(C(=O)CCCn2c(=O)[nH]c3ccsc3c2=O)CC1	-0.46	1	0.9	-1	-4.2*	-1.4	617	222
CC1(C)CC(=O)C(C=Nc2ccc(O)cc2)=C(O)C1	x	51	1	-2	-2.2*	-0.053	644	249
CCC1(C)Cc2c(sc3c2c(=O)n(C)c2nnc(SCCc4ccccc4)n32)CO1 (stereo not given)	0.21	-20	0.9	-1	-3.1*	-1	489*	244
CCC(Sc1nc(C)cc(=O)[nH]1)C(=O)Nc1nnc(C)s1 (stereo not given)	0.54	8	0.9	0	-2.5*	-0.28	522	184
CCCCOc1ccc(S(=O)(=O)n2c(C)nc3ccccc32)cc1	-0.62	75	0.9	-1	-3.5*	-1	584	242
